Measurements reported in ChEMBL document CHEMBL3352770, “Click chemistry inspired synthesis and bioevaluation of novel triazolyl derivatives of osthol as potent cytotoxic agents” (Eur J Med Chem, 2014).

What was measured:
A-431 = assay: Cytotoxicity against human A431 cells after 24 hrs by MTT assay; format: functional, cell-based; conditions: A-431, 24 h
In short: (§1)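 Cells kept in DMEM with 10% foetal calf serum, penicillin and streptomycin, at 37 °C under 5% CO2. For assays serum lowered to 3%. Cells treated with test material at 0.04–60 µM for 24 h, then MTT (250 µg/mL) for 3 h. Formazan OD read at 570 nm. IC50 by non-linear regression, mean of triplicates. BEZ-235 as positive control.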

T47D = assay: Cytotoxicity against human T47D cells after 24 hrs by MTT assay; format: functional, cell-based; in short: as §1
[1] = Cytotoxicity against human NCI-H322 cells after 24 hrs by MTT assay; format: functional, cell-based; conditions: NCI-H322, 24 h; in short: as §1
COLO 205 [2] = assay: Cytotoxicity against human COLO205 cells after 24 hrs by MTT assay; format: functional, cell-based; conditions: COLO 205, 24 h; in short: as §1
[3] = Cytotoxicity against human PC3 cells after 24 hrs by MTT assay; format: functional, cell-based; conditions: PC-3, 24 h; in short: as §1
[4] = Cytotoxicity against human HCT116 cells after 24 hrs by MTT assay; format: functional, cell-based; conditions: HCT-116, 24 h; in short: as §1
COLO 205 [5] = assay: Induction of cell cycle arrest in human COLO205 cells assessed as accumulation at G1 phase at 1 uM after 48 hrs by propidium iodide staining based flow cytometry (reference value: 45.7%); format: functional
COLO 205 [6] = assay: Induction of apoptosis in human COLO205 cells assessed as accumulation at subG1 phase at 1 uM after 48 hrs by propidium iodide staining based flow cytometry (reference value: 12%); format: functional
COLO 205 [7] = assay: Induction of cell cycle arrest in human COLO205 cells assessed as accumulation at G2 phase at 1 uM after 48 hrs by propidium iodide staining based flow cytometry (reference value: 13.2%); format: functional
COLO 205 [8] = assay: Induction of mitochondrial membrane potential loss in human COLO205 cells at 1 uM after 48 hrs by Rh-123 staining based flow cytometry (reference value: 12.4%); format: functional
COLO 205 [9] = assay: Induction of cell cycle arrest in human COLO205 cells assessed as accumulation at S phase at 1 uM after 48 hrs by propidium iodide staining based flow cytometry (reference value: 13.8%); format: functional
A549 = assay: Cytotoxicity against human A549 cells after 24 hrs by MTT assay; format: functional, cell-based; conditions: A549, 24 h; in short: as §1

| SMILES | IC50 (A-431) | IC50 (T47D) | IC50 [1] | IC50 (COLO 205 [2]) | IC50 [3] | IC50 [4] | Activity (COLO 205 [5]) | Activity (COLO 205 [6]) | Activity (COLO 205 [7]) | Activity (COLO 205 [8]) | Activity (COLO 205 [9]) | IC50 (A549) |
| --- | --- | --- | --- | --- | --- | --- | --- | --- | --- | --- | --- | --- |
| COc1ccc(/C=C\C(=O)O)c(OCc2cn(-c3ccc(NC(C)=O)cc3)nn2)c1CC=C(C)C | 23.4 µM | 17.4 µM | 45.7 µM | 22.6 µM | – | – | – | – | – | – | – | – |
| COc1ccc(/C=C\C(=O)O)c(OCc2cn(-c3cccc([N+](=O)[O-])c3)nn2)c1CC=C(C)C | 18.4 µM | 15.4 µM | 43.2 µM | 6.9 µM | 42.1 µM | 27.3 µM | – | – | – | – | – | – |
| CC[C@@]1(O)C(=O)OCc2c1cc1n(c2=O)Cc2cc3ccccc3nc2-1 [CAMPTOTHECIN] | – | – | – | – | – | – | 11% | 69.4% | 2.2% | 30.8% | 4.9% | – |
| COc1ccc(/C=C\C(=O)O)c(OCc2cn(-c3cccnc3Cl)nn2)c1CC=C(C)C | 32.6 µM | – | 42.2 µM | – | – | 23 µM | – | – | – | – | – | 5.6 µM |
| COc1ccc(/C=C\C(=O)O)c(OCc2cn(-c3ccc(CO)cc3)nn2)c1CC=C(C)C | 16.4 µM | 40 µM | 27.1 µM | 19.3 µM | 28.3 µM | 31.7 µM | – | – | – | – | – | – |
| COc1ccc(/C=C\C(=O)O)c(OCc2cn(-c3nc4ccccc4s3)nn2)c1CC=C(C)C | 20.8 µM | 17.2 µM | 23 µM | 20.2 µM | – | 16.4 µM | – | – | – | – | – | 42.1 µM |
| COc1ccc(/C=C\C(=O)O)c(OCc2cn(-c3ccccc3I)nn2)c1CC=C(C)C | 32.7 µM | – | 42.3 µM | – | – | 23.1 µM | – | – | – | – | – | 2.2 µM |
| Cn1c(=O)n(-c2ccc(C(C)(C)C#N)cc2)c2c3cc(-c4cnc5ccccc5c4)ccc3ncc21 [DACTOLISIB] | 12.5 µM | 11.2 µM | 10.3 µM | – | 12.3 µM | 0.044 µM | – | – | – | – | – | – |
| COc1ccc(/C=C\C(=O)O)c(OCc2cn(-c3ccc(NC(=O)c4ccccc4)cc3)nn2)c1CC=C(C)C | 21.2 µM | 23.3 µM | 17.2 µM | 20.3 µM | – | 16.4 µM | – | – | – | – | – | 42.7 µM |
| COc1ccc(/C=C\C(=O)O)c(OCc2cn(-c3ccccc3)nn2)c1CC=C(C)C | 21.2 µM | 34.1 µM | 29.2 µM | 32.3 µM | 35 µM | 26 µM | – | – | – | – | – | 40.5 µM |
| COc1ccc(/C=C\C(=O)O)c(OCc2cn(CC(O)c3ccccc3)nn2)c1CC=C(C)C (stereo not given) | – | 17.3 µM | 35.4 µM | 43 µM | 14.2 µM | 45.3 µM | – | – | – | – | – | – |
| COc1ccc2ccc(=O)oc2c1CC=C(C)C [OSTHOLE] | 23.2 µM | 42.4 µM | 30.9 µM | > 60 µM | 24.8 µM | 30.2 µM | – | – | – | – | – | 46.2 µM |
